# From PubChem
# A selection: hits, their analogues and other compounds. The true share with any hit is near 4.7%.
# MC4R antagonist – MC4R antagonists of cAMP signaling, primary screen, cell-based, TR-FRET, antagonist arm of biased-ligand search; actives 0.48% (n = 360,000); MC4R-expressing cells, MTII-stimulated cAMP, LANCE TR-FRET; inhibition, % at 6.5 µM;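 active means inhibition above its plate's cutoff, the mean of tested wells on that plate plus 3 SD, cut at about 29% in these data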
#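 System: U2OS-MC4R stable cell line; Technique: Eu-cAMP/anti-cAMP TR-FRET, emission 671 nm; Repeats: single well per compound; Also added: Melanotan II; Dosing: one concentration, 6.5 µM nominal; Schedule: 30-min compound, 1-h challenge, 1-h detection, room temperature.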
# AHR activator – AHR activators, primary screen, cell-based, luminescence, luciferase reporter, human | AHR-responsive luciferase reporter cells | activation, % at 5 µM | actives 2.5% (n = 320,000) | AID 2796, 2010; in the data active means activation above about 47%
# m5-HT2A agonist – mouse Htr2a agonists via beta-arrestin recruitment, primary screen, cell-based, luminescence | 5-hydroxytryptamine receptor 2A (Mus musculus), P35363 | CHO-K1 mHTR2A beta-arrestin complementation; percent of 30 µM serotonin response | activation, % at 7.6 µM | actives 0.66% (n = 360,000) | AID 624169, 2012;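 active means activation above a run cutoff, the mean activation of all tested compounds plus 3 SD, cut at about 14% in these data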
# Target sequence (P35363 whole entry, looked up): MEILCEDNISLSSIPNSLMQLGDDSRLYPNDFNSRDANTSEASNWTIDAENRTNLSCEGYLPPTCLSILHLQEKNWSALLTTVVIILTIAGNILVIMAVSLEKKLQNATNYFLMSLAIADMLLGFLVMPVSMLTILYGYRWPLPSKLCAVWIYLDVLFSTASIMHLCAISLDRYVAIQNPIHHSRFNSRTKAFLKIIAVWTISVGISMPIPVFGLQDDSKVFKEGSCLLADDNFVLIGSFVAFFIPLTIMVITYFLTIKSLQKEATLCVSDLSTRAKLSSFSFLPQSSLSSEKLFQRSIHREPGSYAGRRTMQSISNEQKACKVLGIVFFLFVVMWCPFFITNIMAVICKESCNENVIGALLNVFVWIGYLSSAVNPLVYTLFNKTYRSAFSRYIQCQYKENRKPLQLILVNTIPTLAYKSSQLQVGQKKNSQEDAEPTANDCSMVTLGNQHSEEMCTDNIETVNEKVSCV
# FXN GAA850 act – FXN promoter activators, primary screen, cell-based, luciferase luminescence, HEK293 lucGAA850; HEK293 lucGAA850 FXN promoter luciferase reporter, 24 h; percent of 10 µM SAHA response; activation, % at 6 µM; actives 0.56% (n = 360,000); AID 540364, 2011;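 active means activation above the average of all compounds screened plus 3 SD, cutoff fixed separately per campaign, cut at about 7.5% in these data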
# MC4R ag barr – MC4R agonists recruiting beta-arrestin, primary screen, cell-based, luminescence, agonist arm of biased-ligand search; Melanocortin receptor 4 (Homo sapiens), P32245; U2OS MC4R beta-arrestin complementation; percent of melanotan II response, DMSO zero; activation, % at 8.9 µM; actives 0.98% (n = 360,000);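 active means activation above a per-plate cutoff, the mean activation of sample wells on that plate plus 3 SD, cut at about 8% in these data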
# MC4R barr ag – MC4R beta-arrestin agonists, retest, confirmation, cell-based, luminescence, U2OS. actives 31% (n = 2,400). U2OS MC4R beta-arrestin recruitment; scaled DMSO 0%, Melanotan II 100%. activation, % at 8.9 µM. shares compounds with MC4R ag barr;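 active means mean activation across replicates above the hit cutoff set in the earlier primary screen, cut at about 8% in these data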
# MOR DOR agonist – agonists of MOR-DOR heterodimerization, counter-screen for MC4R biased agonist project, cell-based, luminescence; shares compounds with MC4R ag barr; U2OS PathHunter beta-arrestin, beta-gal luminescence; percent of deltorphin B response, DMSO zero; activation, % at 9.2 µM; actives 5.8% (n = 2,400); AID 602194, 2012;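 active means mean activation across replicates exceeds the hit threshold derived in the earlier primary screen, cut at about 18% in these data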
# Numbers stand for hits; - = inactive; . = no result shown.
SMILES,MC4R antagonist,AHR activator,m5-HT2A agonist,FXN GAA850 act,MC4R ag barr,MC4R barr ag,MOR DOR agonist
O=c1oc2ccccc2cc1-c1cn2ccccc2n1,-,76,-,-,11,-,-
COc1ccc(O)c(-c2cc(C(F)(F)C(F)F)nc(-c3ccccc3)n2)c1,-,-,-,-,14,17,-
O=C(NC(c1ccccc1)c1ccsc1)C1CCN(CCOc2ccc(Cl)cc2Cl)CC1 (stereo not drawn),-,.,-,-,54.1,46.9,-
CCOC(=O)[C@]12CCC=C1N(Cc1ccco1)C(=O)[C@H](CC(=O)NCCC(C)C)C2,.,.,-,.,.,.,.
Cc1ccc(S(=O)(=O)N2CCN(C(=O)CSc3ccc(Cl)cc3)CC2)cc1,-,-,-,-,-,.,.
CN1C[C@@H]2[C@@H]3C(=O)N(C)C(=O)[C@@H]3[C@](Cc3ccccc3)(C1=O)N2C(=O)c1ccccc1,-,.,-,-,-,.,.
CCc1ccc(N=C2NC(=O)/C(=C/c3cc(OC)c(O)c(OC)c3)S2)cc1,-,.,-,-,14,13,-
O=C(CSc1nnnn1-c1ccc(F)cc1)Nc1nc2ccccc2s1,-,-,-,-,31,-,-
C=CCn1c(SCC(=O)NC(=O)NCc2ccco2)nc2sc(CC)cc2c1=O,-,-,-,-,12,-,-
C=CCn1c(SCC(=O)Nc2ccccc2C)nc2sc(C)c(C)c2c1=O,-,-,-,-,24,-,-
Brc1ccc(-c2cn3nc4c(nc3n2)CCCC4)cc1,-,-,-,-,-,.,.
Cc1ccc(NC(=O)C2C3/C=C\CCCCC32)cc1C (stereo not drawn),-,-,-,-,18.7,-,-
CCOc1ccccc1-c1nc(-c2ccc(NC(=O)Cc3ccc(OC)cc3)cc2)no1,-,-,-,-,21.1,25.0,20.6
CCCCN(C)C(=O)c1ccc(Nc2nc(C(N)CCc3ccccc3)cs2)nc1 (stereo not drawn),-,.,-,-,-,.,.
CC(C)OC(=O)c1c(NC(=O)Cn2cnc([N+](=O)[O-])n2)sc2c1CCCC2,-,-,-,-,9.9,-,-
CC(=O)c1sc(NC(=O)CCCOc2ccc(Cl)cc2)nc1C,-,-,-,-,11,-,-
O=C(NCc1csc2ccccc12)Nc1cc(Cl)cc(Cl)c1,-,-,-,-,16,-,-
COc1ccc(S(=O)(=O)Nc2ccc3c(c2)C(=O)N([C@H](C)CO)C[C@H](C)[C@@H](CN(C)C(=O)Nc2ccc(F)cc2)OCCCC[C@H](C)O3)cc1,-,.,-,-,-,.,.
CC(=O)Nc1ccc(NC(=O)C(C)OC(=O)CCC2CCCCC2)cc1 (stereo not drawn),-,-,-,-,-,.,.
CC1(C)C(=O)Nc2ccccc2N1C(=O)COC(=O)c1cc(S(C)(=O)=O)ccc1Cl,-,.,-,-,-,.,.
O=C(c1ccccc1)c1ccc2nc(-c3ccc(NC(=O)c4ccccc4F)cc3)[nH]c2c1,-,-,-,-,12.2,-,-
CCCNC(=O)C1(C)CCCN(Cc2csc3ccccc23)C1 (stereo not drawn),-,.,-,-,-,.,.
